# Measured values from ChEMBL document CHEMBL1126279, “Antiallergic and cytoprotective activity of new N-phenylbenzamido acid derivatives” (1992).
# Activity calls are given as the source filed them. The calls are words filed in the database; no cut-off is given here.
# What was measured:
# Rattus norvegicus [1] = experiment: Cytoprotective activity against ethanol-induced gastric lesions in male conscious rats; type: functional; conditions: Stomach, read-out: ID50 (the source's name)
# How it was run: (§1)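 Male rats (140–160 g) were fasted 24 h with water allowed. Lesions were induced by 1.5 mL oral absolute ethanol. Drugs were given iv (5 mL/kg) as sodium salt in saline, 15 min before. Stomachs were scored blind at 1 h for necrotic lesion length categories and counts (lesion index). Each agent was given at ≥3 doses, groups of five. % effect vs control was computed, and ID50 came from log-dose regression.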
# Rattus norvegicus [2] = organism: Rattus norvegicus; experiment: Inhibition of rat passive cutaneous anaphylaxis reaction; Inactive.; type: functional, organism-based
# How it was run: (§2)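 IgE antiserum was raised in male Sprague-Dawley rats by im ovalbumin (25 mg) in Bordetella pertussis suspension, and sera were pooled 14 days later. Naive young rats received 0.05 mL antiserum intradermally at two back sites. After 24 h they were challenged iv with saline containing egg albumin plus Evans blue and killed 30 min later to measure wheal axes. Compounds were given as sodium salt in saline, im, 15 min pre-challenge, at ≥3 doses (n ≥ 15). ID50 was derived by log-dose regression with p = 0.05 fiducial limits.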
# Rattus norvegicus [3] = experiment: Antiallergic activity against rat passive cutaneous anaphylaxis (PCA) reaction induced by 25 mg/kg of ovalbumin given iv (bolus).; type: functional; conditions: read-out: ID50 (the source's name)
# Rattus norvegicus [4] = experiment: Cytoprotective activity against ethanol-induced gastric lesions in male conscious rats; Inactive.; type: functional, organism-based; conditions: Stomach; how it was run: as §1
# Rattus norvegicus [5] = experiment: Antiallergic activity against rat passive cutaneous anaphylaxis (PCA) reaction induced by 25 mg/kg of ovalbumin given iv(bolus); type: functional; conditions: read-out: ID50 (the source's name)
# Rattus norvegicus [6] = experiment: Compound was evaluated for cytoprotective activity against glucose-induced gastric lesions in male conscious rats; type: functional; conditions: Stomach, read-out: ID50 (the source's name)
# How it was run: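 Male rats (180–200 g) were fasted 24 h, then fed solely an aqueous glucose liquid meal. Drugs were given sc twice daily for 9 days. Lesions were scored by number of necrotic lesions and extent of impaired rumen area, and % effect vs control was calculated. Agents were given at four dose levels in groups of five in duplicate, or in duplicate at 100 mg/kg.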
# Rattus norvegicus [7] = experiment: Compound was evaluated for cytoprotective activity against sodium chloride-induced gastric lesions in male conscious rats; type: functional; conditions: Stomach, read-out: ID50 (the source's name)
# How it was run: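 Male rats (140–160 g) were fasted 24 h. Lesions were induced by oral 1.5 mL/animal 25% (w/v) NaCl. Drugs were given iv (5 mL/kg) 15 min before. Stomachs were scored blind at 1 h by lesion index, and % effect vs control was calculated. Some agents were given at five dose levels in groups of five; others in duplicate at 30 and 100 mg/kg. ID50 came from log-dose regression.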
# Rattus norvegicus [8] = experiment: Compound was evaluated for cytoprotective activity against acetic acid-induced gastric lesions in male conscious rats; type: functional; conditions: Stomach, read-out: ID50 (the source's name)
# How it was run: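 Under ether anesthesia, 50 µL of 30% acetic acid was injected into the gastric submucosa of fasted male rats (140–160 g). Drugs were given im at −0.5, 4 and 21 h. […] Agents were given at five dose levels in groups of five, or in duplicate at 100 mg/kg.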
# Rattus norvegicus [9] = organism: Rattus norvegicus; experiment: Compound was evaluated for antiallergic activity against rat passive cutaneous anaphylaxis (PCA); type: functional; conditions: read-out: ID50 (the source's name); how it was run: as §2
Structure (SMILES),ED50 (Rattus norvegicus [1]) [mg/kg],ID50 (Rattus norvegicus [2]),ED50 (Rattus norvegicus [3]) [mg/kg],ID50 (Rattus norvegicus [4]),other results
N#Cc1ccc(C(=O)Nc2cccc(-c3nn[nH]n3)c2)cc1,21.4,inactive,,,
O=C(O)c1ccc(NC(=O)c2ccc(-c3nn[nH]n3)cc2)cc1,3.5,,2.3,,
O=C(Nc1ccccc1)c1cccc(-c2nn[nH]n2)c1,38.1,,4.5,,
O=C([O-])c1cc(=O)c2c(OCC(O)COc3cccc4oc(C(=O)[O-])cc(=O)c34)cccc2o1.[Na+].[Na+] [CROMOLYN SODIUM],50.8,,1.5,,
O=C(O)c1cc(NC(=O)c2ccc(O)c(O)c2)cc(C(=O)O)c1,,inactive,,inactive,
NC(=O)c1ccc(NC(=O)c2ccc(-c3nn[nH]n3)cc2)cc1,33,,2,,
O=C(Nc1cccc(-c2nn[nH]n2)c1)c1cccc(-c2nn[nH]n2)c1,15.8,,1.6,,
N#Cc1ccc(C(=O)Nc2ccc(C(=O)O)cc2)cc1,,inactive,,inactive,
N#Cc1ccc(C(=O)Nc2cc(C(N)=O)cc(C(=O)O)c2)cc1,87.2,,5.7,,
O=C(O)c1cc(NC(=O)c2ccc(Cl)cc2Cl)cc(C(=O)O)c1,103,inactive,,,
CCCOc1ccc(C(=O)Nc2cc(C(=O)O)cc(C(=O)O)c2)cc1,78,inactive,,,
O=C(O)c1ccc(NC(=O)c2ccc(C(=O)O)cc2)cc1,54.3,,25.4,,
N#Cc1ccc(C(=O)Nc2cccc(C(=O)O)c2C(=O)O)cc1,135,,15.8,,
O=C(Nc1ccc(C(=O)O)c(C(=O)O)c1)c1ccc([N+](=O)[O-])cc1,,,13.2,inactive,
N#Cc1ccc(C(=O)Nc2ccc(C(=O)O)cc2C(=O)O)cc1,66.3,,19.5,,
COc1ccc(/C=C/C(=O)Nc2ccccc2C(=O)O)cc1OC [TRANILAST],,,3.6,inactive,
O=C(Nc1ccc(-c2nn[nH]n2)cc1)c1cccc(-c2nn[nH]n2)c1,0.6,,0.05,,
O=C(Nc1ccccc1-c1nn[nH]n1)c1cccc(-c2nn[nH]n2)c1,9.7,,,,ED50 (Rattus norvegicus [5]): 1.4 mg/kg
CCCc1c2oc(C(=O)O)cc(=O)c2cc2c(=O)cc(C(=O)O)n(CC)c12 [NEDOCROMIL],,,1.3,inactive,
O=C(Nc1ccccc1-c1nn[nH]n1)c1ccc(-c2nn[nH]n2)cc1,6.1,,1.5,,
O=C(O)c1cc(NC(=O)c2ccc(Cl)cc2)cc(C(=O)O)c1,97.3,inactive,,,
O=C(O)c1cc(NC(=O)c2ccc([N+](=O)[O-])cc2)cc(C(=O)O)c1,61.1,,9.8,,
O=C(Nc1ccccc1)c1ccc(-c2nn[nH]n2)cc1,40,,8.4,,
N#Cc1ccc(C(=O)Nc2ccc(-c3nn[nH]n3)cc2)cc1,54.4,,2.4,,
N#Cc1cccc(C(=O)Nc2cc(C(=O)O)cc(C(=O)O)c2)c1,140,,5,,
O=C(O)c1ccc(NC(=O)c2ccc([N+](=O)[O-])cc2)cc1,,inactive,,inactive,

Structure (SMILES),ED50 (Rattus norvegicus [1]) [mg/kg],ID50 (Rattus norvegicus [2]),ED50 (Rattus norvegicus [3]) [mg/kg],ID50 (Rattus norvegicus [4]),other results
O=C(O)c1cc(NC(=O)c2cc(O)cc(O)c2)cc(C(=O)O)c1,90.2,inactive,,,
N#Cc1ccc(NC(=O)c2ccc(C(=O)O)cc2)cc1,,inactive,,inactive,
O=C(O)c1cc(NC(=O)c2ccccc2)cc(C(=O)O)c1,,inactive,,inactive,
O=C(O)c1cc(NC(=O)c2ccc(-c3nn[nH]n3)cc2)cc(C(=O)O)c1,8.2,,1.2,,
COc1cc(OC)cc(C(=O)Nc2cc(C(=O)O)cc(C(=O)O)c2)c1,108,inactive,,,
O=C(Nc1cccc(-c2nn[nH]n2)c1)c1ccc(-c2nn[nH]n2)cc1,1.1,,0.03,,
O=C(O)c1ccc(C(=O)Nc2cc(C(=O)O)cc(C(=O)O)c2)cc1,32.2,,2.1,,
CN(C(=O)c1ccc(-c2nn[nH]n2)cc1)c1ccc(-c2nn[nH]n2)cc1,60,,3.8,,
N#Cc1ccc(C(=O)Nc2cc(C(=O)O)ccc2C(=O)O)cc1,26.8,,1.5,,
O=C(Nc1ccc(-c2nnn[nH]2)cc1)c1ccc(-c2nnn[nH]2)cc1 [ANDOLAST],2.5,,,,ED50 (Rattus norvegicus [6]): 23.9 mg/kg; ED50 (Rattus norvegicus [5]): 0.09 mg/kg; ED50 (Rattus norvegicus [7]): 18.2 mg/kg; ED50 (Rattus norvegicus [8]): 9.4 mg/kg
N#Cc1ccc(C(=O)Nc2cc(CO)cc(C(=O)O)c2)cc1,,inactive,,inactive,
COc1ccc(C(=O)Nc2cc(C(=O)O)cc(C(=O)O)c2)cc1,,inactive,,inactive,
CCCCc1ccc(C(=O)Nc2cc(C(=O)O)cc(C(=O)O)c2)cc1,91.9,,12.3,,
O=C(O)c1cc(NC(=O)c2cccc(Cl)c2)cc(C(=O)O)c1,,inactive,,inactive,
Cc1ccc(C(=O)Nc2cc(C(=O)O)cc(C(=O)O)c2)cc1,,inactive,,inactive,
O=C(O)c1cc(NC(=O)c2ccc(O)cc2)cc(C(=O)O)c1,,inactive,,inactive,
O=C(O)c1cc(NC(=O)c2ccc(C(F)(F)F)cc2)cc(C(=O)O)c1,,inactive,,inactive,
COc1cc(C(=O)Nc2cc(C(=O)O)cc(C(=O)O)c2)cc(OC)c1OC,,inactive,,inactive,
O=C(O)c1ccc(C(=O)O)c(NC(=O)c2ccc(-c3nn[nH]n3)cc2)c1,31.1,,1.2,,
CCCc1ccc(C(=O)Nc2cc(C(=O)O)cc(C(=O)O)c2)cc1,94.2,,,,ED50 (Rattus norvegicus [9]): 6.7 mg/kg
N#Cc1ccc(C(=O)Nc2ccc(C(=O)O)c(C(=O)O)c2)cc1,,,10.1,inactive,
N#Cc1ccc(NC(=O)c2ccc(-c3nn[nH]n3)cc2)cc1,19.7,,1.2,,
COc1ccc(C(=O)Nc2cc(C(=O)O)cc(C(=O)O)c2)cc1OC,116,inactive,,,
N#Cc1ccc(C(=O)Nc2cc(C(=O)O)cc(C(=O)O)c2)cc1,32.1,,1.7,,
N#Cc1ccc(C(=O)Nc2cccc(C(=O)O)c2)cc1,,inactive,,inactive,
